Laboratory results as given in ChEMBL document CHEMBL4038325, “Opioid Receptor Modulators with a Cinnamyl Group” (J Med Chem, 2017).
Active and inactive are the calls of the source. The rule behind the calls is not given here.

Columns and labels:
[1] = target: T1, Kappa-type opioid receptor (Homo sapiens, UniProt P41145); details: HEK-293T, at 10 µM
Mu-type opioid receptor [2] = target: T2, Mu-type opioid receptor (Homo sapiens, UniProt P35372); details: HEK-293T, at 10 µM
[3] = target: T1, Kappa-type opioid receptor; assay: Agonist activity at recombinant human KOR expressed in HEK293T cells assessed as inhibition of forskolin-stimulated cAMP level preincubated for 15 to 20 mins followed by forskolin addition by GloSensor assay; format: functional, cell-based; details: for inhibition: HEK-293T
Summary of the method: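 HEK293T transiently transfected with hKOR plus GloSensor-22F plasmid. Compounds (10 µM to 10 pM, triplicate) added for 15-20 min at 37°C, then forskolin added (final 10 µM). Luminescence of live cells normalized to % forskolin-alone control. IC50 from non-linear regression; two independent experiments.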

Mu-type opioid receptor [4] = target: T2, Mu-type opioid receptor; assay: Agonist activity at recombinant human MOR expressed in HEK293T cells assessed as inhibition of forskolin-stimulated cAMP level at 10 uM preincubated for 15 to 20 mins followed by forskolin addition by GloSensor assay relative to control; format: functional, cell-based; details: HEK-293T
Summary of the method: (§1)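 HEK293T transiently co-transfected (calcium phosphate) with DOR or MOR plus pGloSensor-22F. Cells were loaded with luciferin in HBSS/20 mM HEPES pH 7.4 for 90 min, then given compound in triplicate for 15-20 min at 37°C. Forskolin added (final 10 µM); luminescence read. cAMP signal normalized to forskolin-alone control.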

[5] = target: T1, Kappa-type opioid receptor; details: HEK-293T, at 10 µM; remark: listed apart in the source
[6] = target: Delta-type opioid receptor (Homo sapiens) (UniProt P41143); assay: Agonist activity at recombinant human DOR expressed in HEK293T cells assessed as inhibition of forskolin-stimulated cAMP level at 10 uM preincubated for 15 to 20 mins followed by forskolin addition by GloSensor assay relative to control; format: functional, cell-based; details: HEK-293T
Delta-type opioid receptor (Homo sapiens), sequence (P41143 whole entry): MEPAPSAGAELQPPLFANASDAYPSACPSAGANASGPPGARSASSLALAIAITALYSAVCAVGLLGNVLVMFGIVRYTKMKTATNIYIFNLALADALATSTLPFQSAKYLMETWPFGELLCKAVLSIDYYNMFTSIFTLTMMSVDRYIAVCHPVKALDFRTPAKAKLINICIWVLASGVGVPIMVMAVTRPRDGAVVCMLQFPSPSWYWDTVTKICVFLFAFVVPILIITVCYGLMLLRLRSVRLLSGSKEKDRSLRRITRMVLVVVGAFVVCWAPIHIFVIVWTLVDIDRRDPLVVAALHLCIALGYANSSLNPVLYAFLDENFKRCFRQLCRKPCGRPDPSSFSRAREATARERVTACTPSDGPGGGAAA
Summary of the method: as §1

D(2) dopamine receptor [7] = target: T3, D(2) dopamine receptor (Homo sapiens, UniProt P14416); assay: Agonist activity at dopamine D2 receptor (unknown origin) at 10 uM
T3 sequence (P14416 whole entry): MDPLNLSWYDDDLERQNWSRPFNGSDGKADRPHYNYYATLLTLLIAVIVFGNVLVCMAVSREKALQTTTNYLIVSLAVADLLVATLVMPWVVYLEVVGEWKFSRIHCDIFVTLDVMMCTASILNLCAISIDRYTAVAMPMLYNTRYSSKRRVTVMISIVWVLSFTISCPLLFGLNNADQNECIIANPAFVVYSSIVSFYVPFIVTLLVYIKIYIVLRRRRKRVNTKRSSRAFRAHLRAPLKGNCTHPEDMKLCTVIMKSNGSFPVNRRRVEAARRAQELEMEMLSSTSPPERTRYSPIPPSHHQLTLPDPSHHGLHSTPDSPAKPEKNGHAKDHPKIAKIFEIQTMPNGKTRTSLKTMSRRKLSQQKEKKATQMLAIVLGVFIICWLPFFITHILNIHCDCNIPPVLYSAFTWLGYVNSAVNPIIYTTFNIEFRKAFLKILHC
Summary of the method: (§2)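 Primary screen, agonist and antagonist modes, each receptor tested separately. Compounds at 10 µM in triplicate; response taken as % inhibition or stimulation relative to control. Compounds giving at least 50% effect were then run over 10 µM to 10 pM to obtain EC50/IC50.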

D(2) dopamine receptor [8] = target: T3, D(2) dopamine receptor; assay: Antagonist activity at dopamine D2 receptor (unknown origin) at 10 uM
Summary of the method: as §2

Mus musculus [9] = assay: Analgesic activity in C57BL/6J mouse assessed as tail withdrawal latency at 10 mg/kg measured after 30 mins in presence of KOR antagonist norBNI by tail flick test; format: functional, organism-based
Summary of the method: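 Male C57BL/6J mice (5-6/group) received norBNI 10 mg/kg i.p. 30 min before test compound at 10 mg/kg i.p. Tail withdrawal latency in 52 ± 0.5°C water was measured at the 30 min time point, three readings, by a blinded observer.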

[10] = target: Delta-type opioid receptor (Homo sapiens) (UniProt P41143); assay: Antagonist activity at recombinant human DOR expressed in HEK293T cells assessed as reduction in DADLE-induced inhibition of forskolin-stimulated cAMP level at 10 uM preincubated for 15 to 20 mins followed by DADLE and forskolin addition by GloSensor assay relative to control; format: functional, cell-based; details: HEK-293T
Summary of the method: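 HEK293T transiently expressing DOR plus GloSensor-22F were given compound in triplicate for 15-20 min at 37°C. DADLE (1 µM) was then added, followed by forskolin (10 µM); luminescence read. Signal normalized to % control (agonist + forskolin).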

[11] = target: Histamine H1 receptor (Homo sapiens) (UniProt P35367); assay: Agonist activity at histamine H1 receptor (unknown origin) at 10 uM
Histamine H1 receptor (Homo sapiens), sequence (P35367 whole entry): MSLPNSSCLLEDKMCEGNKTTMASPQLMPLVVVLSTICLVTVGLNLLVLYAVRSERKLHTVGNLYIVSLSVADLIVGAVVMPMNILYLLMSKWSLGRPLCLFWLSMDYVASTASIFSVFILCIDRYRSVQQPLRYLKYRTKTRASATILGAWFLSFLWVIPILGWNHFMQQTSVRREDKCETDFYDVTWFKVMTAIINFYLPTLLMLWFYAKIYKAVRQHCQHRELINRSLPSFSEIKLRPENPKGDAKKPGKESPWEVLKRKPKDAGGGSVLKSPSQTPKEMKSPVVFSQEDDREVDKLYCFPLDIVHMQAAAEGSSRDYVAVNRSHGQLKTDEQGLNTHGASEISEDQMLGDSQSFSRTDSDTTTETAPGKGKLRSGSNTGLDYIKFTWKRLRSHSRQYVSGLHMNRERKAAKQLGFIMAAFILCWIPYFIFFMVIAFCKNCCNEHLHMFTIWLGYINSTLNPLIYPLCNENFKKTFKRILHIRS
Summary of the method: as §2

[12] = target: Histamine H1 receptor (Homo sapiens) (UniProt P35367); assay: Antagonist activity at histamine H1 receptor (unknown origin) at 10 uM
Summary of the method: as §2

Mus musculus [13] = assay: Analgesic activity in C57BL/6J mouse assessed as tail withdrawal latency at 10 mg/kg by tail flick test; format: functional, organism-based
Summary of the method: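 Male C57BL/6J mice, 6-8 weeks, 22-25 g; 5-6 per group. Dosed 10 mg/kg i.p. Distal third of tail immersed in 52 ± 0.5°C water; latency recorded three times per time point by a blinded observer. Latency expressed as % of baseline taken 15 min before dosing, followed over time; area under curve also calculated.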

Mu-type opioid receptor [14] = target: T2, Mu-type opioid receptor; format: functional, cell-based, HEK-293T

T1 sequence (P41145 whole entry): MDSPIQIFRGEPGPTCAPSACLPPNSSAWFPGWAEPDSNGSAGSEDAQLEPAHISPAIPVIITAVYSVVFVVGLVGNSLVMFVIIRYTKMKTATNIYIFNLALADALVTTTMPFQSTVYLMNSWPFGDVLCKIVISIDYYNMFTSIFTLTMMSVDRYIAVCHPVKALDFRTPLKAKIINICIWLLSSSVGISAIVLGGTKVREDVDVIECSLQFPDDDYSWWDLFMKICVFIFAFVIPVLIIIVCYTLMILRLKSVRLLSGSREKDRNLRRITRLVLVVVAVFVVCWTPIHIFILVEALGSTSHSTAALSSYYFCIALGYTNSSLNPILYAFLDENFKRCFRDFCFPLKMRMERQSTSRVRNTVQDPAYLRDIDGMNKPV
T2 sequence (P35372 whole entry): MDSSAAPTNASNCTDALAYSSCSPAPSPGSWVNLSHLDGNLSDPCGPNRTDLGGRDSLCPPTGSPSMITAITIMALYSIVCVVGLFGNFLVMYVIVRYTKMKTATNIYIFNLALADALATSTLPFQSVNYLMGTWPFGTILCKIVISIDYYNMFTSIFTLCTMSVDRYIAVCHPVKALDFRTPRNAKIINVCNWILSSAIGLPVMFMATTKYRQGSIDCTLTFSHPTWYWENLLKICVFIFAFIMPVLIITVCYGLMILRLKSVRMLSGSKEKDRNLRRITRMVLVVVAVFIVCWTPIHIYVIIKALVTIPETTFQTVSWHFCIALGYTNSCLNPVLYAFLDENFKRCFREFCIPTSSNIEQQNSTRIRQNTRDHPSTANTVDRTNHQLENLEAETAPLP

inhibition [1]	inhibition (Mu-type opioid receptor [2])	inhibition [3]	inhibition (Mu-type opioid receptor [4])	SMILES	inhibition [5]	inhibition [6]	inhibition [10]	also measured
inactive	inactive	inactive	inactive	O=C(O)CNC(=O)/C(=C/c1ccccc1)CN1CCN(c2ccc(O)cc2)CC1				
inactive	inactive		inactive	O=C(O)CNC(=O)C(Cc1ccccc1)CN1CCN(c2ccccc2O)CC1 (stereo not given)	inactive			
	inactive		inactive	O=C(O)/C(=C/c1ccccc1)CN1CCN(c2cccc(Cl)c2Cl)CC1		inactive	inactive	Activity (D(2) dopamine receptor [7]): Not Active; inhibition (INH) (D(2) dopamine receptor [8]): Not Active; Activity (Mus musculus [9]): inactive; IC50 ([3]; read-out: IC50): 800 nM; IC50 ([3]; read-out: pIC50 (converted)): 716 to 813 nM; Activity [11]: inactive; inhibition [12]: inactive; Activity (Mus musculus [13]): Dose-dependent effect
inactive				O=C(O)CNC(=O)/C(=C/c1ccccc1)CN1CCN(c2cccc(O)c2)CC1				
inactive	inactive		inactive	COc1ccccc1N1CCN(CC(Cc2ccccc2)C(=O)NCC(=O)O)CC1 (stereo not given)	inactive			
inactive	inactive	inactive	inactive	CCCC(NC(=O)/C(=C/c1ccccc1)CN1CCN(c2ccc(O)cc2)CC1)C(=O)O (stereo not given)				
Active				Cc1cccc(Oc2ccc(C(=O)N[C@H](CN3CCN(c4cccc(O)c4)[C@@H](C)C3)C(C)C)cc2)c1				
inactive	inactive	inactive	inactive	COc1ccccc1N1CCN(C/C(=C\c2ccccc2)C(=O)NCC(=O)O)CC1				
inactive	inactive	inactive	inactive	COc1cccc(N2CCN(C/C(=C\c3ccccc3)C(=O)NCC(=O)O)CC2)c1				
	inactive		inactive	CCOC(=O)C(NC(=O)/C(=C/c1ccccc1)CN1CCN(c2nsc3ccccc23)CC1)C(C)C (stereo not given)		inactive	inactive	Activity (D(2) dopamine receptor [7]): Not Active; inhibition (INH) (D(2) dopamine receptor [8]): Not Active; IC50 ([3]; read-out: IC50): 1800 nM; IC50 ([3]; read-out: pIC50 (converted)): 1910 to 1980 nM; Activity [11]: inactive; inhibition [12]: inactive
inactive	50%			C[C@H]1CN(C[C@H](Cc2ccccc2)C(=O)NCC(=O)O)CC[C@@]1(C)c1cccc(O)c1	inactive	inactive	inactive	
inactive	inactive		inactive	O=C(O)CNC(=O)C(Cc1ccccc1)CN1CCN(c2ccccc2)CC1 (stereo not given)	inactive			
inactive	inactive	inactive	inactive	CC(C)C[C@H](NC(=O)/C(=C/c1ccccc1)CN1CCN(c2ccc(O)cc2)CC1)C(=O)O				
inactive	inactive	inactive	inactive	CC(C)[C@H](NC(=O)/C(=C/c1ccccc1)CN1CCN(c2ccc(O)cc2)CC1)C(=O)O				
inactive	inactive		inactive	COc1ccc(N2CCN(CC(Cc3ccccc3)C(=O)NCC(=O)O)CC2)cc1 (stereo not given)	inactive			
	inactive		inactive	CC(C)[C@H](NC(=O)/C(=C/c1ccccc1)CN1CCN(c2ccc(Cl)cc2)CC1)C(=O)O		inactive	inactive	Activity (D(2) dopamine receptor [7]): Not Active; inhibition (INH) (D(2) dopamine receptor [8]): Not Active; Activity (Mus musculus [9]): inactive; IC50 ([3]; read-out: IC50): 910 nM; IC50 ([3]; read-out: pIC50 (converted)): 910 to 948 nM; Activity [11]: inactive; inhibition [12]: inactive; Activity (Mus musculus [13]): Dose-dependent effect
inactive	inactive	inactive	inactive	COc1ccc(N2CCN(C/C(=C\c3ccccc3)C(=O)NCC(=O)O)CC2)cc1				
inactive	inactive	inactive	inactive	CCC(C)C(NC(=O)/C(=C/c1ccccc1)CN1CCN(c2ccc(O)cc2)CC1)C(=O)O (stereo not given)				

SMILES	inhibition [1]	inhibition (Mu-type opioid receptor [2])	inhibition [3]	inhibition (Mu-type opioid receptor [4])	inhibition [5]	inhibition [6]	inhibition [10]	also measured
CCCC(NC(=O)/C(=C/c1ccccc1)CN1CC[C@@](C)(c2cccc(O)c2)[C@@H](C)C1)C(=O)O (stereo not given in full)	inactive	50%			inactive	inactive	inactive	IC50 (Mu-type opioid receptor [14]; read-out: IC50): 2320 nM; IC50 (Mu-type opioid receptor [14]; read-out: pIC50 (converted)): 2320 to 2340 nM
COc1ccccc1N1CCN(CCC(C(=O)N(C)C)(c2ccccc2)c2ccccc2)CC1				Active				
CC(C)[C@H](NC(=O)/C(=C/c1ccccc1)CN1CC[C@@](C)(c2cccc(O)c2)[C@@H](C)C1)C(=O)O	inactive	50%			inactive	inactive	inactive	IC50 (Mu-type opioid receptor [14]; read-out: IC50): 650 nM; IC50 (Mu-type opioid receptor [14]; read-out: pIC50 (converted)): 658 to 661 nM
CC(C)C[C@H](NC(=O)/C(=C/c1ccccc1)CN1CC[C@@](C)(c2cccc(O)c2)[C@@H](C)C1)C(=O)O	inactive	50%			inactive	inactive	inactive	IC50 (Mu-type opioid receptor [14]; read-out: IC50): 780 nM; IC50 (Mu-type opioid receptor [14]; read-out: pIC50 (converted)): 782 to 794 nM
CCC(C)C(NC(=O)/C(=C/c1ccccc1)CN1CC[C@@](C)(c2cccc(O)c2)[C@@H](C)C1)C(=O)O (stereo not given in full)	inactive	50%			inactive	inactive	inactive	IC50 (Mu-type opioid receptor [14]; read-out: IC50): 1600 nM; IC50 (Mu-type opioid receptor [14]; read-out: pIC50 (converted)): 1600 to 1620 nM
CC1(c2cccc(O)c2)CCN(C/C(=C\c2ccccc2)C(=O)O)CC1	inactive	50%			inactive	inactive	inactive	IC50 (Mu-type opioid receptor [14]; read-out: IC50): 18 nM; IC50 (Mu-type opioid receptor [14]; read-out: pIC50 (converted)): 18.6 to 76.6 nM
